High-throughput results from PubChem.
zfTRPN1 agonist = zebrafish TRPN1 (NompC) channel agonism | HEK293 zebrafish TRPN1-YFP, Fluo-8 calcium fluorescence; 100% = response to 87 µM carbachol | activation, % at 3 µM | actives 0.18% (n = 220,000);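 active means activation above its plate's cutoff, the mean activation of test wells on that plate plus 3 SD, cut at about 19% in these data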;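 further: 0% = DMSO alone and 100% = 87 µM carbachol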
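Material – zebrafish TRPN1-YFP in HEK293 cells · Doses – 3 µM single point · Schedule – dye 1 h 37 °C plus 30 min RT · Signal – Fluo-8 calcium fluorescence, excitation 470-495 nm, emission 515-575 nm · Read-out – % activation versus carbachol response · Control set – carbachol high, DMSO low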
TRPML3 ag = agonists of human TRPML3 channel. Q8TDD5. HEK293 TRPML3-YFP, Fluo-8 calcium fluorescence; 100% = the carbachol control signal. activation, % at 3 µM. actives 0.29% (n = 220,000);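 active means activation above its plate's cutoff, the mean activation of the plate's test wells plus 3 SD, cut at about 12% in these data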;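 further: 0% = DMSO only wells and 100% = carbachol wells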
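Test system: HEK293 cells stably carrying human TRPML3-YFP; Doses: single dose, 3 µM final nominal compound, 0.3% DMSO final; Schedule: dye loading 1 h 37 °C then 30 min ambient, 125 s read; Technique: Fluo-8 calcium fluorescence; Benchmarks: high control carbachol 87 µM, low control DMSO.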
CHO parental Ca = signal in parental CHO cells, OX1R antagonist counter-screen | inhibition, % at 5.6 µM | parental CHO-K1, ATP-induced calcium, Fluo-8 fluorescence | AID 463079 | actives 0.63% (n = 330,000);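 active means inhibition above that plate's mean sample inhibition plus 3 SD, cut at about 26% in these data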;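 further: 0% = ATP-challenged DMSO wells and 100% = DMSO wells without ATP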
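test system = CHO parental line | reagent = ATP stimulus | measured by = intracellular calcium via Fluo-8 no-wash fluorescent dye | control set = ATP and no-ATP DMSO wells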
OX1R antag-1 = OX1R (human) antagonism | AID 485270 | inhibition, % at 6.6 µM | actives 1.8% (n = 330,000) | OX1R-expressing cells, FRET antagonist read-out; in the data active means inhibition mostly above about 38%, no sharp cut-off; inactive means mostly below about 40%;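 further: 0% = agonist challenge alone and 100% = reference antagonist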
Target sequence (O43613 whole entry, looked up): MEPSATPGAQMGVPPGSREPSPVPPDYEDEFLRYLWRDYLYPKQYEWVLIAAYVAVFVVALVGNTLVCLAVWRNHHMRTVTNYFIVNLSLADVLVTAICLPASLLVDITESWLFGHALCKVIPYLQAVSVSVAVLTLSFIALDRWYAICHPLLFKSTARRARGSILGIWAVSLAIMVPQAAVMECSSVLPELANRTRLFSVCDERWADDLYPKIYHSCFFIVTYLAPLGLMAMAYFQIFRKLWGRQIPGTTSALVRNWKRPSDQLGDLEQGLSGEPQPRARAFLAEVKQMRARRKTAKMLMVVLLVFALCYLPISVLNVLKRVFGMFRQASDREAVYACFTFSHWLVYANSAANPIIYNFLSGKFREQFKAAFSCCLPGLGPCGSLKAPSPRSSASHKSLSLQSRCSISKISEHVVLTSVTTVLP
OX1R antag-2 = blocks the human orexin 1 receptor. CHO/OX1R cells, Fluo-8 calcium fluorescence, orexin A. O43613. AID 434989. inhibition, % at 5 µM. actives 0.43% (n = 330,000);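 active means inhibition above its plate's threshold, mean inhibition of all tested compounds on the plate plus 3 SD, cut at about 37% in these data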;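 further: 0% = orexin A challenge wells and 100% = SB-334867-A antagonist wells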
OX1R HTRF conf = confirmation of human orexin 1 receptor antagonists, HTRF format | shares compounds with OX1R antag-1 | OX1R-expressing cells, HTRF antagonist assay | inhibition, % at 6.6 µM | actives 49% (n = 1,800) | AID 492964; in the data active means inhibition above about 55%;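 further: CHO cells expressing OX1R stimulated with orexin A at about EC80; 0% = agonist challenge alone and 100% = reference antagonist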
CHO-K1 HTRF = counter-screen for OX1R antagonists: effect in parental CHO-K1 cells. shares compounds with OX1R antag-1. HTRF counterscreen. inhibition, % at 6.6 µM. actives 48% (n = 1,800). AID 493232; in the data active means inhibition above about 17%;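 further: 0% = agonist challenge with vehicle and 100% = vehicle alone without agonist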
An asterisk follows results filed as active; . = no result shown; + = active, no number. Compounds with a hit are over-represented: about 2.5% of the library has one in this group of screens.

SMILES | zfTRPN1 agonist | TRPML3 ag | CHO parental Ca | OX1R antag-1 | OX1R antag-2 | OX1R HTRF conf | CHO-K1 HTRF
COc1cccc(SCc2noc(C(=O)NCCC(C)C)c2C(=O)NCCC(C)C)c1 | . | . | -25 | 10 | -42 | . | .
Cc1cc(=O)n(C)c(=O)n1CCCCOc1ccc([N+](=O)[O-])cc1 | 5 | 3 | 0 | 104* | 8 | 25 | 16
Cc1c(C(=O)O)sc(S(=O)(=O)N2CCN(C(=O)Cc3ccccc3Cl)CC2)c1C(=O)O | . | . | -2 | 6 | -7 | . | .
Cc1noc(C)c1CCC(=O)N1CCCC(CCC(=O)NCc2ccccc2F)C1 (stereo not given) | 0 | 0 | -22 | 15 | -40 | . | .
Cc1cccc2c3c([nH]c12)CCNC3 | . | . | 9 | 9 | -4 | . | .
O=S(=O)(c1cccs1)N1CCN(c2ccnc3cc(Cl)ccc23)CC1 | -1 | 2 | -14 | 8 | -39 | . | .
COc1cccc2cc(-c3cn4cccc(C)c4n3)c(=O)oc12 | 0 | 1 | 4 | 41 | -8 | . | .
COc1cc(/C=N/NC(N)=O)cc([N+](=O)[O-])c1O | 1 | 0 | -4 | 91* | 3 | 55* | 62*
NC(=O)c1ccc(Nc2ccc([N+](=O)[O-])cc2[N+](=O)[O-])cc1 | 1 | 1 | -9 | 107* | -4 | 42 | 54*
Cc1cc(C)c(NC(=O)CCc2c(C)noc2C)c(C)c1 | . | . | -5 | 2 | -11 | . | .
COc1ccc(Cl)cc1N(CC(=O)NCCSc1ccccn1)S(=O)(=O)c1ccccc1 | . | . | -13 | 79* | 10 | 80* | 8
CC1=CC(=O)C=C(C)C1=NOC(=O)/C=C\c1ccccc1 | 1 | 1 | -2 | 10 | -1 | . | .
NC(=O)C1CCN(C(=O)c2ccc3c(c2)S(=O)(=O)c2ccccc2C3=O)CC1 | . | . | -6 | 88* | -10 | 60* | 70*
CCc1ccc2[nH]c(=O)c(CN(Cc3ccccc3OC)Cc3nnnn3Cc3ccco3)cc2c1 | 0 | 0 | -21 | 48 | -20 | . | .
COc1cc(NC(=O)Cc2ccccc2)cc(OC)c1 | 0 | 0 | -3 | 32 | -10 | . | .
CC(=O)Oc1c(-c2ccc(Br)o2)oc2ccccc2c1=O | . | . | -1 | 83* | 24 | 84* | 3
O=[N+]([O-])c1cc(Br)c(OCc2nnc(-c3ccccc3)o2)c(Br)c1 | 0 | 0 | -13 | 7 | -22 | . | .
COc1ccc(C2NC(=O)c3ccccc3O2)cc1 (stereo not given) | . | . | 0 | -2 | -13 | . | .
CCCN1CCCC[C@H]1C(=O)Nc1c(C)cccc1C | . | . | 7 | 9 | -2 | . | .
O=[N+]([O-])c1ccc(N2CCNCC2)c(S(=O)(=O)N2CCOCC2)c1 | 2 | 1 | -6 | 27 | -5 | . | .
C/C(=N\NC(=O)c1cc([N+](=O)[O-])cc([N+](=O)[O-])c1)c1ccco1 | 1 | 1 | -8 | 81* | -19 | 56* | 89*
O=C(CSc1ccc(-c2cccs2)nn1)c1cccs1 | -1 | 0 | -20 | 111* | 20 | 95* | 6
CCNC(=O)COC(=O)c1cc(S(=O)(=O)N2CCCc3ccccc32)ccc1Cl | 2 | 0 | 6 | 13 | -17 | . | .
O=C(CCN1C(=O)c2ccccc2C1=O)N1CCOCC1 | 0 | 0 | -6 | 28 | -4 | . | .
CCSc1nnc([C@H](Cc2ccccc2)NC(=O)OC(C)(C)C)o1 | -1 | 0 | -19 | 14 | -31 | . | .
SMILES | zfTRPN1 agonist | TRPML3 ag | CHO parental Ca | OX1R antag-1 | OX1R antag-2 | OX1R HTRF conf | CHO-K1 HTRF
COc1cccc(/C=C2\Oc3ccc(O)cc3C2=O)c1O | . | . | -7 | 95* | 25 | 93* | 16
Cc1ccc(NC(=O)c2ccc(=O)[nH]c2)cc1S(=O)(=O)N1CCCCCC1 | . | . | -7 | 4 | -4 | . | .
CN(C)S(=O)(=O)c1ccc(C(=O)NCc2nnc(SCC(=O)N3CCCC3)o2)cc1 | . | . | 3 | 19 | -6 | . | .
O=[N+]([O-])c1ccc(NCCCN2CCOCC2)c([N+](=O)[O-])c1 | 0 | 1 | 9 | 171* | -13 | 46 | 72*
O=[N+]([O-])c1ccc(S(=O)(=O)NCC2CCCO2)cc1 (stereo not given) | -1 | 0 | -11 | 81* | -18 | 46 | 47*
CCCN(CCC)S(=O)(=O)c1ccc2c(c1)CCCN2C(C)=O | 1 | 1 | -18 | 14 | -30 | . | .
CCCC(NC(=O)C(C)N1CCN(S(=O)(=O)c2ccccc2)CC1)c1ccccc1 (stereo not given) | . | . | -18 | 2 | -21 | . | .
Cc1cccn2c(=O)c3cc(C(=O)NCc4ccc(F)cc4)c(=N)n(CC4CCCO4)c3nc12 (stereo not given) | . | . | -14 | 22 | -17 | . | .
CCOC(=O)c1nn(-c2ccccc2C)c(=O)c(C#N)c1C | -2 | 1 | 2 | 127* | -6 | 65* | 43*
COc1nc(N)c(C#N)c(-c2ccc(N(C)CCC#N)cc2)c1C#N | 13 | 5 | -8 | 12 | 9 | . | .
COc1ccc(NC(=O)CCNS(=O)(=O)c2cccc3nsnc23)cc1OC | -1 | 0 | -1 | 84* | -4 | 30 | 25*
O=C(Cc1ccc([N+](=O)[O-])cc1)Nc1cc(C(F)(F)F)cc(C(F)(F)F)c1 | 0 | 1 | 12 | 8 | 0 | . | .
N/C(=N\OC(=O)CCCN1C(=O)c2ccccc2C1=O)c1ccc(Br)cc1 | 1 | 0 | -5 | 19 | -16 | . | .
CCN1CCN(C(=O)c2cc3cc4cc(OC)ccc4nc3s2)CC1 | -1 | 1 | -9 | 110* | -16 | 11 | 0
Cc1c(C(=O)O)sc2nc(-c3cccs3)cc(C(F)(F)F)c12 | . | . | -10 | 78* | -20 | 31 | 30*
CC1CCCN(C(=O)CSc2nnc3ccccn23)C1 (stereo not given) | . | . | -10 | -1 | -6 | . | .
COc1ccc([N+](=O)[O-])cc1NC(=O)CSc1nc(C)cc(C)n1 | -1 | 0 | -19 | 31 | -9 | . | .
O=C1C(Cl)=C(NCCCO)C(=O)c2ccccc21 | -1 | 0 | -1 | + | 2 | 67* | 104*
COCCCNC(=O)c1cc2c(=O)n3cccc(C)c3nc2n(C(C)C)c1=N | 0 | 0 | -4 | 81* | -19 | 48 | 38*
CN1CCN(C(=O)Nc2ccccc2)CC1 | 1 | 1 | 2 | 92* | -7 | 27 | 5
COC(=O)c1ccc(NC(=O)CSc2nnc(C)n2CC2CCCO2)cc1 (stereo not given) | . | . | -14 | 89* | -4 | 13 | 4
